Measured values published in paper PMC7614726 (ACS chemical neuroscience, 2020).

Key:
[1] = system: acetylated α-tubulin in human whole blood lymphocytes; assay: Human whole blood assay, acetylated α-tubulin by flow cytometry; assay type: cell-based; conditions: 10 and 30 μM
Outline: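 Whole blood from healthy volunteers (25 μL) was mixed with compound diluted in RPMI 1640/10% FBS, with 0.1% DMSO final in controls. Incubation was 30 min at 37°C/5% CO2, then 3.5 h more after adding medium. Cells were lysed/fixed 10 min at room temperature and permeabilised 20 min on ice. Staining used AF647-labelled anti-acetylated α-tubulin or isotype control, 20–30 min on ice. Flow cytometry used a lymphocyte gate.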

[2] = Precipitation on addition to culture medium; assay type: physicochemical; conditions: culture medium (RPMI 1640, 10% FBS)
[3] = system: SCG neurons expressing HSPB1^S135F; assay: Axonal transport of mitochondria in SCG neurons expressing HSPB1 S135F; assay type: cell-based, mouse; conditions: 24 h, 100 nM T-3796106, 250 nM T-3793168, 1 μM Tubastatin A
Outline: (§1)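 Medium contained NGF, 10% FBS and 4 μM aphidicolin. Nuclei were microinjected with mutant human HSPB1 plus mito-EGFP (total DNA ≤0.05 μg/μL). Controls got DMSO. Spinning-disk confocal at 37°C/5% CO2, […], frames 1 s apart for 2 min, 4–5 neurons per dish. Difference Tracker counted moving particles per 1000 pixels.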

wild-type SCG neurons = assay: Axonal transport of mitochondria in dissociated wild-type SCG neurons; assay type: cell-based, mouse; conditions: 100 nM T-3796106, 250 nM T-3793168, 1 μM Tubastatin A, 24 h
[4] = system: SCG neurons expressing HSPB1^P182L; assay: Axonal transport of mitochondria in SCG neurons expressing HSPB1 P182L; assay type: cell-based, mouse; conditions: 100 nM T-3796106, 250 nM T-3793168, 1 μM Tubastatin A
Outline: as §1

Row | SMILES | Levels of acetylated a-tubulin at 10 versus 30 μM [1] | Concentration showing some precipitate when added in the culture medium [2] [µM] | Average and maximum speed of mitochondria movement [3] | Rescue of anterograde mitochondrial transport (number of moving mitochondria) [3] | Number, average and maximum velocity of axonally transported mitochondria (wild-type SCG neurons) | Effect on mitochondrial movement [4]
1 | O=C(CCCCCCNC(=O)c1cnc(N(c2ccccc2)c2ccccc2)nc1)NO [ACY-1215] | almost the same | 300 | – | – | – | –
2 | CN1CCc2c(c3ccccc3n2Cc2ccc(C(=O)NO)cc2)C1 [Tubastatin A] | almost the same | – | unaffected by any of these treatments | rescue of anterograde axonal transport | no significant change | no effect on mitochondrial movement
